According to ChEMBL document CHEMBL4428054, “Synthesis of Fluorescent Binaphthyl Amines That Bind c-MYC G-Quadruplex DNA and Repress c-MYC Expression” (J Med Chem, 2016):
Active and inactive are the calls of the source. No cut-off for these calls is given here.

How the values were obtained:
[1] = Drug localization in cytoplasm of human HeLa cells at 5 uM incubated for 2 hrs by fluorescence microscopy; format: ADME, subcellular
Summary of the method: (§1)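 Intrinsic ligand fluorescence imaged by fluorescence microscopy in HeLa cells after 2 h at 5.0 μM. Merged images were used to assign nuclear versus cytoplasmic localisation.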

[2] = tested on: HeLa; assay: Induction of apoptosis in human HeLa cells assessed as early apoptotic cells level at 5 uM incubated for 24 hrs by Annexin V-FITC staining based flow cytometry (reference value: 1.1%); format: functional
[3] = tested on: C2C12; assay: Cytotoxicity against mouse C2C12 cells incubated for 24 hrs by MTT assay; format: cell-based; conditions: C2C12, 24 h
Summary of the method: (§2)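 MTT growth-inhibition assay in HeLa, A549 and mouse C2C12 cells. Cells given 0.1% DMSO served as control. IC50 values were reported.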

[4] = tested on: Quadruplex DNA; assay: Binding affinity to pre-annealed c-MYC G-quadruplex (unknown origin) assessed as increase in fluorescence intensity at 1 uM in 100 mM KCl, 10 mM Tris.HCl at pH 7.4 by fluorescence spectroscopy relative to untreated control; format: nucleic-acid assay; conditions: unidentified
Summary of the method: (§3)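 Fluorescence titration in 100 mM KCl, 10 mM Tris·HCl, pH 7.4. Excitation was 350 nm and emission was read at the 430 nm maximum. Ligand (1 μM for c-MYC) was titrated with increasing quadruplex or ds DNA, up to 20 equiv. Change in intensity was scored, and Kd was derived from the titration curves.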

[5] = Selectivity for 5'-FAM and 3'-TAMRA-labeled c-MYC G-qudaruplex (unknown origin) over 5'-FAM and 3'-TAMRA-labeled c-KIT1 G-qudaruplex (unknown origin)
[6] = target: Quadruplex DNA; assay: Binding affinity to pre-annealed c-KIT1 G-quadruplex (unknown origin) in 100 mM KCl, 10 mM Tris.HCl at pH 7.4 by fluorescence spectroscopy relative to untreated control; format: nucleic-acid assay, unidentified; summary of the method: as §3
[7] = tested on: unidentified; assay: Selectivity for 5'-FAM and 3'-TAMRA-labeled c-MYC G-quadruplex (unknown origin) over 5'-FAM and 3'-TAMRA-labeled k-RAS G-quadruplex (unknown origin)
[8] = tested on: HeLa; assay: Cell cycle arrest in human HeLa cells assessed as accumulation at subG1 phase at 5 uM incubated for 24 hrs by propidium iodide staining based flow cytometry (reference value: 2.2%); format: functional
[9] = tested on: Quadruplex DNA; assay: Binding affinity to c-MYC G-quadruplex (unknown origin) assessed as induction of line broadening of imino protons by 1H-NMR spectroscopy; format: nucleic-acid assay; conditions: unidentified
Summary of the method: (§4)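 1D 1H NMR of c-MYC quadruplex DNA at different ligand:DNA ratios, monitoring imino and aromatic regions against partial signal assignments. Chemical shift perturbation or line broadening was noted separately at ratios below 1 and at ratios of 1 or above.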

[10] = tested on: Quadruplex DNA; assay: Binding affinity to c-MYC G-quadruplex (unknown origin) assessed as induction of chemical shift perturbations of imino protons by 1H-NMR spectroscopy; format: nucleic-acid assay; conditions: unidentified; summary of the method: as §4
[11] = tested on: unidentified; assay: Selectivity for 5'-FAM and 3'-TAMRA-labeled c-MYC G-quadruplex (unknown origin) over 5'-FAM and 3'-TAMRA-labeled c-KIT2 G-quadruplex (unknown origin)
[12] = tested on: dsDNA; assay: Stabilization of 5'-FAM and 3'-TAMRA-labeled dsDNA (unknown origin) assessed as change in melting temperature at 5 uM by FRET assay; format: nucleic-acid assay
Summary of the method: (§5)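 FRET melting of dual-labelled (5′-FAM/3′-TAMRA) promoter quadruplexes or duplex in 60 mM potassium cacodylate buffer, pH 7.4. ΔTm is taken against ligand-free Tm. The ligand was tested across a concentration series. Maximum measurable Tm is 93 °C.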

[13] = tested on: Quadruplex DNA; assay: Stabilization of 5'-FAM and 3'-TAMRA-labeled c-KIT1 G-quadruplex (unknown origin) assessed as change in melting temperature at 1 uM by FRET assay; format: nucleic-acid assay; conditions: unidentified; summary of the method: as §5
[14] = tested on: HeLa; assay: Induction of apoptosis in human HeLa cells assessed as necrotic cells level at 5 uM incubated for 24 hrs by Annexin V-FITC staining based flow cytometry (reference value: 0.1%); format: functional
[15] = tested on: HeLa; assay: Cytotoxicity against human HeLa cells incubated for 24 hrs by MTT assay; format: functional, cell-based; summary of the method: as §2
[16] = tested on: HeLa; assay: Cell cycle arrest in human HeLa cells assessed as accumulation at G0/G1 phase at 5 uM incubated for 24 hrs by propidium iodide staining based flow cytometry (reference value: 61.5%); format: functional
[17] = tested on: Quadruplex DNA; assay: Stabilization of 5'-FAM and 3'-TAMRA-labeled c-MYC G-quadruplex (unknown origin) assessed as change in melting temperature at 1 uM in presence of 100 nM to 10 uM dsDNA by FRET assay; format: nucleic-acid assay; conditions: unidentified
[18] = tested on: dsDNA; assay: Binding affinity to 20 equivalents of dsDNA (unknown origin) in 100 mM KCl, 10 mM Tris.HCl at pH 7.4 by fluorescence spectroscopy relative to untreated control; format: nucleic-acid assay; summary of the method: as §3
[19] = tested on: A549; assay: Cytotoxicity against human A549 cells incubated for 24 hrs by MTT assay; format: functional, cell-based; conditions: A549, 24 h; summary of the method: as §2
[20] = target: Quadruplex DNA; assay: Binding affinity to pre-annealed c-KIT2 G-quadruplex (unknown origin) in 100 mM KCl, 10 mM Tris.HCl at pH 7.4 by fluorescence spectroscopy relative to untreated control; format: nucleic-acid assay, unidentified; summary of the method: as §3
[21] = Drug localization in nucleus of human HeLa cells at 5 uM incubated for 2 hrs by fluorescence microscopy; format: ADME, subcellular; summary of the method: as §1
[22] = tested on: Quadruplex DNA; assay: Stabilization of 5'-FAM and 3'-TAMRA-labeled c-MYC G-quadruplex (unknown origin) assessed as change in melting temperature at 3 uM by FRET assay; format: nucleic-acid assay; conditions: unidentified; summary of the method: as §5
[23] = tested on: Quadruplex DNA; assay: Stabilization of 5'-FAM and 3'-TAMRA-labeled c-KIT1 G-quadruplex (unknown origin) assessed as change in melting temperature at 1 uM in presence of 100 nM to 10 uM dsDNA by FRET assay; format: nucleic-acid assay; conditions: unidentified
[24] = tested on: HeLa; assay: Cell cycle arrest in human HeLa cells assessed as accumulation at G2/M phase at 5 uM incubated for 24 hrs by propidium iodide staining based flow cytometry (reference value: 25.5%); format: functional
[25] = tested on: HeLa; assay: Effect on GAPDH protein expression in human HeLa cells at 1 to 5 uM incubated for 24 hrs by Western blot method; format: ADME, cell-based
Summary of the method: (§6)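 Western blot of HeLa lysates after 24 h at 1, 2.5 or 5 μM, with DMSO control. c-MYC was probed, GAPDH served as loading control, and bands were quantified by densitometry.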

[26] = tested on: Quadruplex DNA; assay: Stabilization of 5'-FAM and 3'-TAMRA-labeled c-MYC G-quadruplex (unknown origin) assessed as change in melting temperature at 1 uM by FRET assay; format: nucleic-acid assay; conditions: unidentified; summary of the method: as §5
[27] = tested on: HeLa; assay: Effect on GAPDH mRNA expression in human HeLa cells at 1 to 5 uM incubated for 24 hrs by RT-PCR method; format: ADME, cell-based
[28] = tested on: Quadruplex DNA; assay: Stabilization of 5'-FAM and 3'-TAMRA-labeled c-KIT2 G-quadruplex (unknown origin) assessed as change in melting temperature at 1 uM in presence of 100 nM to 10 uM dsDNA by FRET assay; format: nucleic-acid assay; conditions: unidentified
[29] = target: Quadruplex DNA; assay: Binding affinity to pre-annealed c-MYC G-quadruplex (unknown origin) in 100 mM KCl, 10 mM Tris.HCl at pH 7.4 by fluorescence spectroscopy relative to untreated control; format: nucleic-acid assay, unidentified; summary of the method: as §3
[30] = tested on: Quadruplex DNA; assay: Effect on parallel topology of c-MYC G-quadruplex (unknown origin) at 0 to 5 equivalent by CD spectroscopy; format: nucleic-acid assay; conditions: unidentified
[31] = tested on: HeLa; assay: Cell cycle arrest in human HeLa cells assessed as accumulation at S phase at 5 uM incubated for 24 hrs by propidium iodide staining based flow cytometry (reference value: 10.8%); format: functional
[32] = tested on: Quadruplex DNA; assay: Stabilization of 5'-FAM and 3'-TAMRA-labeled k-RAS G-quadruplex (unknown origin) assessed as change in melting temperature at 1 uM in presence of 100 nM to 10 uM dsDNA by FRET assay; format: nucleic-acid assay; conditions: unidentified
[33] = tested on: Quadruplex DNA; assay: Stabilization of c-MYC G-quadruplex in human HeLa cells assessed as reduction in c-MYC mRNA level at 5 uM incubated for 24 hrs by RT-PCR method; format: cell-based; set-up: scale not given: the % may be the effect or the level left
Summary of the method: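 qRT-PCR on HeLa cells treated 24 h at 1.0, 2.5 or 5.0 μM. c-MYC mRNA was normalised to GAPDH and compared with 0.1% DMSO-treated control.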

[34] = tested on: HeLa; assay: Induction of apoptosis in human HeLa cells assessed as late apoptotic cells level at 5 uM incubated for 24 hrs by Annexin V-FITC staining based flow cytometry (reference value: 0.8%); format: functional
[35] = tested on: Quadruplex DNA; assay: Stabilization of 5'-FAM and 3'-TAMRA-labeled k-RAS G-quadruplex (unknown origin) assessed as change in melting temperature at 1 uM by FRET assay; format: nucleic-acid assay; conditions: unidentified; summary of the method: as §5
[36] = tested on: Quadruplex DNA; assay: Stabilization of 5'-FAM and 3'-TAMRA-labeled c-KIT2 G-quadruplex (unknown origin) assessed as change in melting temperature at 1 uM by FRET assay; format: nucleic-acid assay; conditions: unidentified; summary of the method: as §5
[37] = tested on: HeLa; assay: Induction of apoptosis in human HeLa cells assessed as viable cell level at 5 uM incubated for 24 hrs by Annexin V-FITC staining based flow cytometry; format: functional
[38] = tested on: Quadruplex DNA; assay: Stabilization of c-MYC G-quadruplex in human HeLa cells assessed as reduction in c-MYC mRNA level at 5 uM incubated for 24 hrs by Western blot method; format: cell-based; set-up: scale not given: the % may be the effect or the level left; conditions: in the assay text read “c-MYC protein level” for “c-MYC mRNA level”; summary of the method: as §6
[39] = target: Quadruplex DNA; assay: Binding affinity to pre-annealed c-MYC G-quadruplex (unknown origin) in 10 mM Tris.HCl buffer containing 100 mM KCl at pH 7.4 by UV/Visible spectroscopy; format: nucleic-acid assay, unidentified
Summary of the method: (§7)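 UV–vis titration of 20 μM ligand with preannealed c-MYC quadruplex (0–1.4 equiv) in 100 mM KCl, 10 mM Tris·HCl, pH 7.4. Hypochromicity was followed at the 362 nm ligand band, because the 298 nm band overlaps DNA absorbance. Kd was fitted with the Hill 1 equation.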

[40] = tested on: dsDNA; assay: Stabilization of 5'-FAM and 3'-TAMRA-labeled dsDNA (unknown origin) assessed as change in melting temperature at 1 uM by FRET assay; format: nucleic-acid assay; summary of the method: as §5
[41] = tested on: dsDNA; assay: Binding affinity to dsDNA (unknown origin) in 10 mM Tris.HCl buffer containing 100 mM KCl at pH 7.4 by UV/Visible spectroscopy; format: nucleic-acid assay
[42] = tested on: Quadruplex DNA; assay: Binding affinity to pre-annealed c-MYC G-quadruplex (unknown origin) assessed as hypochromacity at 20 uM in 10 mM Tris.HCl buffer containing 100 mM KCl at pH 7.4 by UV/Visible spectroscopy; format: nucleic-acid assay; conditions: unidentified; summary of the method: as §7
[43] = target: Quadruplex DNA; assay: Binding affinity to pre-annealed k-RAS G-quadruplex (unknown origin) in 100 mM KCl, 10 mM Tris.HCl at pH 7.4 by fluorescence spectroscopy relative to untreated control; format: nucleic-acid assay, unidentified; summary of the method: as §3

CN(C)CCCNC(=O)c1ccc(Nc2ccc(-c3ccc(Nc4ccc(C(=O)NCCCN(C)C)cc4)c4ccccc34)c3ccccc23)cc1
Drug uptake [1]: Active | Activity [2]: 37.9% | IC50 [3]: ≥ 40 µM | fold change (FC) [4]: 1.2 | Selectivity ratio [5]: 3 to 5 | Kd [6]: 19.4 µM | Selectivity ratio [7]: 3 to 5 | Activity [8]: 39.2% | Activity [9]: Active | Activity [10]: Active | Selectivity ratio [11]: 3 to 5 | Activity [12]: inactive | ΔTm [13]: 9 °C | Activity [14]: 0.5% | IC50 [15]: 7.24 µM | Activity [16]: 46.9% | Activity [17]: Active | Activity [18]: inactive | IC50 [19]: ≥ 40 µM | Kd [20]: 14.1 µM | Drug uptake [21]: Active | ΔTm [22]: 23 °C | Activity [23]: Active | Activity [24]: 8.6% | Activity [25]: Non-Toxic | ΔTm [26]: 15 °C | Activity [27]: Non-Toxic | Activity [28]: Active | Kd [29]: 21.4 µM | Activity [30]: inactive | Activity [31]: 5.3% | Activity [32]: Active | Activity [33]: 27% | Activity [34]: 3.6% | ΔTm [35]: 18 °C | ΔTm [36]: 7 °C | Activity [37]: Active | Activity [38]: 36% | Kd [39]: 22.6 µM | ΔTm [40]: 1 °C | Activity [41]: inactive | Activity [42]: 18% | Kd [43]: 13 µM
